How the values were obtained:
[1] = tested on: Human immunodeficiency virus 1; test: Concentration required to inhibit HIV-1 induced cytopathicity in MT-4 cells by 50%; type: functional, organism-based; conditions: Human immunodeficiency virus 1, MT4
How it was run: (§1)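 MT-4 cells were infected with HIV-1 (strain HTLV-IIIB/LAI) or HIV-2 (strain LAV-2 ROD) and exposed to compound. IC50 is the concentration that inhibited HIV-induced cytopathicity by 50%. Values are means of two separate experiments.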

[2] = tested on: Semliki Forest virus; test: Concentration required to inhibit forest induced cytopathicity in Vero cells by 50%; type: functional, organism-based
How it was run: (§2)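 Virus was added to the cell monolayers in the presence of compound. Incubation continued until the viral cytopathic effect was scored. IC50 is the concentration that reduced virus-induced cytopathicity by 50%.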

[3] = tested on: Junin virus; test: Concentration required to inhibit Junin induced cytopathicity in Vero cells by 50%; type: functional, organism-based; conditions: Mammarenavirus juninense
[4] = tested on: Human alphaherpesvirus 1; test: Concentration required to inhibit HSV-1 TK-(B2006) induced cytopathicity in E6SM cells by 50%; conditions: Human alphaherpesvirus 1, E6SM
[5] = tested on: Human betaherpesvirus 5; test: Concentration required to inhibit HCMV(AD169) induced cytopathicity in HEL cells by 50%; type: functional, organism-based; conditions: Human betaherpesvirus 5, HEL; how it was run: as §2
[6] = tested on: E6SM; test: Minimum cytotoxic concentration required to cause a microscopically detectable alteration of normal cell morphology in E6SM cells; type: functional, Homo sapiens
How it was run: (§3)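 Uninfected E6SM, HeLa or Vero cells were exposed to compound and examined by microscopy. MCC is the lowest concentration causing a detectable alteration of normal cell morphology.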

[7] = tested on: Human alphaherpesvirus 1; test: Concentration required to inhibit HSV-1(KOS) induced cytopathicity in E6SM cells by 50%; conditions: Human alphaherpesvirus 1, E6SM
[8] = tested on: Human betaherpesvirus 5; test: Concentration required to inhibit HCMV(Davis) induced cytopathicity in HEL cells by 50%; type: functional, organism-based; conditions: Human betaherpesvirus 5, HEL; how it was run: as §2
[9] = tested on: Coxsackievirus; test: Concentration required to inhibit Coxsackie induced cytopathicity in HeLa cells by 50%; type: functional, organism-based; how it was run: as §2
[10] = tested on: Human alphaherpesvirus 2; test: Concentration required to inhibit HSV-2(G) induced cytopathicity in E6SM cells by 50%; conditions: Human alphaherpesvirus 2, E6SM
[11] = tested on: Vaccinia virus; test: Concentration required to inhibit Vaccinia induced cytopathicity in E6SM cells by 50%; type: functional, organism-based; conditions: Orthopoxvirus vaccinia
[12] = tested on: HEL; test: Minimum cytotoxic concentration required to cause a microscopically detectable alteration of normal cell morphology in HEL cells; type: functional, Homo sapiens
[13] = tested on: Poliovirus 1; test: Concentration required to inhibit Polio-1 induced cytopathicity in HeLa cells by 50%; type: functional, organism-based; conditions: Enterovirus C
[14] = tested on: Human immunodeficiency virus 1; test: Concentration required to inhibit by 50% syncytium formation between MOLT-4 cells and HIV-1(IIIB); type: functional, organism-based; conditions: Human immunodeficiency virus 1, MOLT-4
How it was run: (§4)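 Uninfected MOLT-4 cells were co-cultured with HUT-78 cells chronically infected with HIV-1 (IIIB) or HIV-2 (ROD), in the presence of compound. The end point was syncytium formation, and IC50 is the concentration giving 50% inhibition. Values are means of two separate experiments.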

[15] = tested on: Human respirovirus 3; test: Concentration required to inhibit parainfluenza-3 induced cytopathicity in Vero cells by 50%; type: functional, organism-based; conditions: Human respirovirus 3, Vero; how it was run: as §2
[16] = tested on: Vesicular stomatitis virus; test: Concentration required to inhibit vesicular stomatitis induced cytopathicity in E6SM cells by 50%; type: functional, organism-based
[17] = tested on: Human immunodeficiency virus 2; test: Concentration required to inhibit HIV-2 induced cytopathicity in MT-4 cells by 50%; type: functional, organism-based; conditions: Human immunodeficiency virus 2, MT4; how it was run: as §1
[18] = tested on: Vero; test: Minimum cytotoxic concentration required to cause a microscopically detectable alteration of normal cell morphology in Vero cells; type: functional, Chlorocebus sabaeus; how it was run: as §3
[19] = tested on: HeLa; test: Minimum cytotoxic concentration required to cause a microscopically detectable alteration of normal cell morphology in HeLa cells; type: functional, Homo sapiens; how it was run: as §3
[20] = tested on: Mammalian orthoreovirus 1; test: Concentration required to inhibit reovirus-1 induced cytopathicity in Vero cells by 50%; type: functional, organism-based; conditions: Mammalian orthoreovirus 1, Vero; how it was run: as §2
[21] = tested on: Human immunodeficiency virus 2; test: Concentration required to inhibit by 50% syncytium formation between MOLT-4 cells and HIV-2 (ROD) infected HUT-78 cells; type: functional, organism-based; conditions: Human immunodeficiency virus 2, MOLT-4; how it was run: as §4
[22] = tested on: MT4; test: Concentration required to reduce the viability of mock-infected MT-4 cells by 50%; type: functional; conditions: Homo sapiens
How it was run: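 Mock-infected MT-4 cells were exposed to compound. CC50 is the concentration that reduced cell viability by 50%. Values are means of two separate experiments.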

[23] = tested on: Human immunodeficiency virus 1; test: Inhibitory concentration required to inhibit HIV-induced cytopathicity in CEM-4 cells by 50% based in the MTT assay; Not active; type: functional, organism-based
[24] = tested on: CEM-4; test: Cytotoxic concentration required to reduce the viability of uninfected cells by 50% after 5 days of incubation in the presence on CEM-4 cells.; type: functional; conditions: Homo sapiens, CEM-4, 120 h
How it was run: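 Uninfected CEM-4 cells were incubated with compound for 5 days. CC50 is the concentration that reduced viability by 50%. Values average at least two separate experiments.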

[25] = tested on: Tacaribe virus; test: Concentration required to inhibit Tacaribe induced cytopathicity in Vero cells by 50%; type: functional, cell-based; conditions: Mammarenavirus tacaribeense
[26] = tested on: Sindbis virus; test: Concentration required to inhibit Sindbis induced cytopathicity in Vero cells by 50%; type: functional, organism-based; how it was run: as §2
[27] = tested on: Human immunodeficiency virus 1; test: Inhibitory concentration required to inhibit HIV-induced cytopathicity in CEM-4 cells by 50% based in the MTT assay; type: functional, organism-based; conditions: Human immunodeficiency virus 1, CEM-4

Structure (SMILES) | IC50 [1] | IC50 [2] | IC50 [3] | IC50 [4] | IC50 [5] | MMC [6] | IC50 [7] | IC50 [8] | IC50 [9] | IC50 [10] | IC50 [11] | MMC [12] | IC50 [13] | IC50 [14] | IC50 [15] | IC50 [16] | IC50 [17] | MMC [18] | MMC [19] | IC50 [20] | also measured
CCCCCCCCCCCCSCCCCCCCCCCCCC(=O)NCCCCCCCCCCC(=O)NCCC(=O)[O-].[Na+] | 3 µg/mL | > 200 µg/mL | 43 µg/mL | 20 µg/mL | 25 µg/mL | >200 µg/mL | 20 µg/mL | 20 µg/mL | > 200 µg/mL | 20 µg/mL | > 200 µg/mL | >50 µg/mL | > 200 µg/mL | 10 µg/mL | > 200 µg/mL | > 200 µg/mL | 12 µg/mL | >200 µg/mL | >200 µg/mL | > 200 µg/mL | IC50 [21]: 10 µg/mL; CC50 [22]: > 250 µg/mL; IC50 [23]: Not Active; CC50 [24]: 42 µg/mL; IC50 [25]: 50 µg/mL; IC50 [26]: > 200 µg/mL
CCCCCCCCCCCCSCCCCCCCCCCCCCCCCCCCCCCCCCCCCCCCCCCCCCCCCCCCCCCCCCCC(=O)N(CC)CCCCCCCCCCC(=O)NC(CCC(=O)[O-])C(=O)O.[Na+] (stereo unspecified) | 0.1 µg/mL | > 10 µg/mL | > 50 µg/mL | 40 µg/mL | 10 µg/mL | 100 µg/mL | 20 µg/mL | 5 µg/mL | > 200 µg/mL | > 40 µg/mL | > 40 µg/mL | >50 µg/mL | > 200 µg/mL | 6 µg/mL | > 10 µg/mL | > 40 µg/mL | 7 µg/mL | >40 µg/mL | >200 µg/mL | > 10 µg/mL | IC50 [27]: 1 µg/mL; IC50 [21]: 30 µg/mL; CC50 [22]: > 250 µg/mL; CC50 [24]: > 300 µg/mL; IC50 [25]: > 50 µg/mL; IC50 [26]: > 10 µg/mL
CCCCCCCCCCCCSCCCCC(=O)NCCCCCCCCCCC(=O)NCCC(=O)[O-].[Na+] | 6 µg/mL | > 200 µg/mL | 50 µg/mL | 70 µg/mL | 30 µg/mL | 400 µg/mL | 40 µg/mL | 23 µg/mL | > 200 µg/mL | 20 µg/mL | > 200 µg/mL | >50 µg/mL | > 200 µg/mL | 30 µg/mL | > 200 µg/mL | > 200 µg/mL | 27 µg/mL | >200 µg/mL | >200 µg/mL | > 200 µg/mL | IC50 [21]: 6 µg/mL; CC50 [22]: > 250 µg/mL; IC50 [23]: Not Active; CC50 [24]: > 300 µg/mL; IC50 [25]: 43 µg/mL; IC50 [26]: > 200 µg/mL
CCCCCCCCCCCCSCCCCCCCCCCC(=O)N(C)CCCCCCCCCCC(=O)[O-].[Na+] | 28 µg/mL | > 200 µg/mL | > 50 µg/mL | > 200 µg/mL | > 50 µg/mL | >400 µg/mL | > 200 µg/mL | > 50 µg/mL | > 200 µg/mL | 70 µg/mL | > 200 µg/mL | >50 µg/mL | > 200 µg/mL | 150 µg/mL | > 200 µg/mL | > 200 µg/mL | 70 µg/mL | >200 µg/mL | >200 µg/mL | > 200 µg/mL | IC50 [21]: 150 µg/mL; CC50 [22]: 128 µg/mL; IC50 [23]: Not Active; CC50 [24]: > 200 µg/mL; IC50 [25]: > 50 µg/mL; IC50 [26]: > 200 µg/mL
CCCCCCCCCCCCSCCCCCCCCCCCCC(=O)NCCCCCCCCCCC(=O)[O-].[Na+] | 20 µg/mL | > 200 µg/mL | > 50 µg/mL | > 200 µg/mL | > 50 µg/mL | >200 µg/mL | > 200 µg/mL | 35 µg/mL | > 200 µg/mL | > 200 µg/mL | > 200 µg/mL | >50 µg/mL | > 200 µg/mL | 50 µg/mL | > 200 µg/mL | > 200 µg/mL | 47 µg/mL | >200 µg/mL | >200 µg/mL | > 200 µg/mL | IC50 [21]: 150 µg/mL; CC50 [22]: 136 µg/mL; IC50 [23]: Not Active; CC50 [24]: 37 µg/mL; IC50 [25]: > 50 µg/mL; IC50 [26]: > 200 µg/mL
CCCCCCCCCCCCSCCCCCCCCCCCCCCCCCCCCCCCCCCCCCCCCCCCCCCCCC(=O)NCCCCCCCCCCC(=O)[O-].[Na+] | 5 µg/mL | > 200 µg/mL | > 50 µg/mL | > 100 µg/mL | 40 µg/mL | 200 µg/mL | > 100 µg/mL | 15 µg/mL | > 200 µg/mL | 20 µg/mL | > 100 µg/mL | >50 µg/mL | > 200 µg/mL | 30 µg/mL | > 200 µg/mL | > 100 µg/mL | 1.3 µg/mL | >200 µg/mL | >200 µg/mL | > 200 µg/mL | IC50 [21]: 50 µg/mL; CC50 [22]: > 250 µg/mL; IC50 [23]: Not Active; CC50 [24]: > 50 µg/mL; IC50 [25]: > 50 µg/mL; IC50 [26]: > 200 µg/mL

From ChEMBL document CHEMBL1130289, “Polyanion inhibitors of human immunodeficiency virus and other viruses. 5. Telomerized anionic surfactants derived from amino acids” (J Med Chem, 1997)
